# Assay results from ChEMBL document CHEMBL5058577, “EUbOPEN Chemogenomics Library 2 (Multiplex)” (2022).
# Test system: HEK-293T
# Test: Multiplex assay against HEK293T
# Type: toxicity, cell-based
# Conditions: human
# Procedure, shortened: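 Cells were classed with CellPathfinder machine-learning gating, first as Hoechst high-intensity objects or normal cells, then (normal cells) as healthy, pyknosed or fragmented nuclei, and finally (pyknosed cells) as mitotic or apoptotic. Staining of live cells at seeding used Hoechst33342, BioTracker Green Microtubule Cytoskeleton Dye, MitoTracker Red and Annexin V Alexa Fluor 680, with imaging on a CQ1 microscope at 37°C and 5% CO2 after compound addition. Tubulin, mitochondrial-mass and membrane-permeability phenotypes are per cents of healthy-nucleus cells.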
# [1] = 12 h, 1 µM, compound concentration 1 uM, replicate 1
# [2] = 12 h, 1 µM, compound concentration 1 uM, replicate 2
# [3] = 12 h, 10 µM, compound concentration 10 uM, replicate 1
# [4] = 12 h, 10 µM, compound concentration 10 uM, replicate 2
# [5] = 24 h, 1 µM, compound concentration 1 uM, replicate 1
# [6] = 24 h, 1 µM, compound concentration 1 uM, replicate 2
# [7] = 24 h, 10 µM, compound concentration 10 uM, replicate 1
# [8] = 24 h, 10 µM, compound concentration 10 uM, replicate 2
# [9] = 48 h, 1 µM, compound concentration 1 uM, replicate 1
# [10] = 48 h, 1 µM, compound concentration 1 uM, replicate 2
# [11] = 48 h, 10 µM, compound concentration 10 uM, replicate 1
# [12] = 48 h, 10 µM, compound concentration 10 uM, replicate 2
smiles,measurement,setting,value
COc1cc(C(=O)N(CCCc2ccccc2)Cc2ccc(CC(=O)O)cc2)cc(OC)c1C,Population Apoptotic (%),[1],45%
same,Population Fragmented Nuclei (%),[1],7%
same,Population Healthy Nuclei (%),[1],82%
same,Population Hoechst High Intensity Objects (%),[1],5%
same,Population Membrane Permeable-Phenotype (%),[1],0%
same,Population Mitochondria Different-Phenotype (%),[1],47%
same,Population Mitotic Cells (%),[1],55%
same,Population Normal (%),[1],94%
same,Population Pyknosed Nuclei (%),[1],10%
same,Population Tubulin-Different-Phenotype (%),[1],31%
same,Total Cell Count,[1],395
same,Population Apoptotic (%),[2],44%
same,Population Fragmented Nuclei (%),[2],6%
same,Population Healthy Nuclei (%),[2],84%
same,Population Hoechst High Intensity Objects (%),[2],4%
same,Population Mitochondria Different-Phenotype (%),[2],50%
same,Population Normal (%),[2],95%
same,Population Pyknosed Nuclei (%),[2],9%
same,Population Tubulin-Different-Phenotype (%),[2],19%
same,Total Cell Count,[2],410
same,Population Apoptotic (%),[3],30%
same,Population Fragmented Nuclei (%),[3],6%
same,Population Healthy Nuclei (%),[3],77%
same,Population Hoechst High Intensity Objects (%),[3],8%
same,Population Membrane Permeable-Phenotype (%),[3],1%
same,Population Mitochondria Different-Phenotype (%),[3],46%
same,Population Mitotic Cells (%),[3],70%
same,Population Normal (%),[3],91%
same,Population Pyknosed Nuclei (%),[3],15%
same,Population Tubulin-Different-Phenotype (%),[3],52%
same,Total Cell Count,[3],431
same,Population Apoptotic (%),[4],47%
same,Population Fragmented Nuclei (%),[4],4%
same,Population Healthy Nuclei (%),[4],82%
same,Population Hoechst High Intensity Objects (%),[4],6%
same,Population Membrane Permeable-Phenotype (%),[4],0%
same,Population Mitochondria Different-Phenotype (%),[4],67%
same,Population Mitotic Cells (%),[4],52%
same,Population Normal (%),[4],93%
same,Population Pyknosed Nuclei (%),[4],13%
same,Population Tubulin-Different-Phenotype (%),[4],44%
same,Total Cell Count,[4],438
same,Population Apoptotic (%),[5],32%
same,Population Fragmented Nuclei (%),[5],7%
same,Population Healthy Nuclei (%),[5],78%
same,Population Hoechst High Intensity Objects (%),[5],5%
same,Population Membrane Permeable-Phenotype (%),[5],0%
same,Population Mitochondria Different-Phenotype (%),[5],27%
same,Population Mitotic Cells (%),[5],67%
same,Population Normal (%),[5],94%
same,Population Pyknosed Nuclei (%),[5],14%
same,Population Tubulin-Different-Phenotype (%),[5],15%
same,Total Cell Count,[5],483
same,Population Apoptotic (%),[6],48%
same,Population Healthy Nuclei (%),[6],82%
same,Population Hoechst High Intensity Objects (%),[6],3%
same,Population Mitochondria Different-Phenotype (%),[6],26%
same,Population Mitotic Cells (%),[6],51%
same,Population Normal (%),[6],96%
same,Population Pyknosed Nuclei (%),[6],9%
same,Population Tubulin-Different-Phenotype (%),[6],10%
same,Total Cell Count,[6],507
same,Population Apoptotic (%),[7],34%
same,Population Fragmented Nuclei (%),[7],7%
same,Population Healthy Nuclei (%),[7],80%
same,Population Hoechst High Intensity Objects (%),[7],7%
same,Population Membrane Permeable-Phenotype (%),[7],0%
same,Population Mitochondria Different-Phenotype (%),[7],39%
same,Population Mitotic Cells (%),[7],65%
same,Population Normal (%),[7],92%
same,Population Pyknosed Nuclei (%),[7],12%
same,Population Tubulin-Different-Phenotype (%),[7],43%
same,Total Cell Count,[7],549
same,Population Apoptotic (%),[8],42%
same,Population Healthy Nuclei (%),[8],79%
same,Population Hoechst High Intensity Objects (%),[8],6%
same,Population Mitochondria Different-Phenotype (%),[8],50%
same,Population Mitotic Cells (%),[8],57%
same,Population Normal (%),[8],93%
same,Population Tubulin-Different-Phenotype (%),[8],38%
same,Total Cell Count,[8],526
same,Population Apoptotic (%),[9],30%
same,Population Fragmented Nuclei (%),[9],12%
same,Population Healthy Nuclei (%),[9],77%
same,Population Hoechst High Intensity Objects (%),[9],1%
same,Population Membrane Permeable-Phenotype (%),[9],1%
same,Population Mitochondria Different-Phenotype (%),[9],16%
same,Population Mitotic Cells (%),[9],69%
same,Population Normal (%),[9],98%
same,Population Pyknosed Nuclei (%),[9],9%
same,Population Tubulin-Different-Phenotype (%),[9],11%
same,Total Cell Count,[9],812
same,Population Apoptotic (%),[10],26%
same,Population Fragmented Nuclei (%),[10],9%
same,Population Healthy Nuclei (%),[10],83%
same,Population Hoechst High Intensity Objects (%),[10],3%
same,Population Mitochondria Different-Phenotype (%),[10],17%
same,Population Mitotic Cells (%),[10],73%
same,Population Normal (%),[10],96%
same,Population Pyknosed Nuclei (%),[10],7%
same,Population Tubulin-Different-Phenotype (%),[10],9%
same,Total Cell Count,[10],753
same,Population Apoptotic (%),[11],32%
same,Population Fragmented Nuclei (%),[11],12%
same,Population Healthy Nuclei (%),[11],76%
same,Population Hoechst High Intensity Objects (%),[11],4%
same,Population Membrane Permeable-Phenotype (%),[11],1%
same,Population Mitochondria Different-Phenotype (%),[11],29%
same,Population Mitotic Cells (%),[11],67%
same,Population Normal (%),[11],95%
same,Population Pyknosed Nuclei (%),[11],11%
same,Population Tubulin-Different-Phenotype (%),[11],29%
same,Total Cell Count,[11],729
same,Population Apoptotic (%),[12],33%
same,Population Fragmented Nuclei (%),[12],15%
same,Population Healthy Nuclei (%),[12],75%
same,Population Hoechst High Intensity Objects (%),[12],8%
same,Population Mitochondria Different-Phenotype (%),[12],37%
same,Population Mitotic Cells (%),[12],66%
same,Population Normal (%),[12],91%
same,Population Pyknosed Nuclei (%),[12],9%
same,Population Tubulin-Different-Phenotype (%),[12],34%
same,Total Cell Count,[12],632
Cc1ccccc1C(=O)Nc1ccc(C(=O)N2CCCC(N(C)C)c3ccccc32)cc1.Cl (configuration not stated),Population Apoptotic (%),[1],18%
same,Population Fragmented Nuclei (%),[1],6%
same,Population Healthy Nuclei (%),[1],80%
same,Population Hoechst High Intensity Objects (%),[1],8%
same,Population Membrane Permeable-Phenotype (%),[1],0%
same,Population Mitochondria Different-Phenotype (%),[1],51%
same,Population Mitotic Cells (%),[1],81%
same,Population Normal (%),[1],91%
same,Population Pyknosed Nuclei (%),[1],12%
same,Population Tubulin-Different-Phenotype (%),[1],33%
same,Total Cell Count,[1],519
same,Population Apoptotic (%),[2],53%
same,Population Fragmented Nuclei (%),[2],5%
same,Population Healthy Nuclei (%),[2],79%
same,Population Hoechst High Intensity Objects (%),[2],6%
same,Population Mitochondria Different-Phenotype (%),[2],72%
same,Population Mitotic Cells (%),[2],46%
same,Population Normal (%),[2],93%
same,Population Pyknosed Nuclei (%),[2],14%
same,Population Tubulin-Different-Phenotype (%),[2],29%
same,Total Cell Count,[2],412
same,Population Apoptotic (%),[3],53%
same,Population Fragmented Nuclei (%),[3],6%
same,Population Healthy Nuclei (%),[3],70%
same,Population Hoechst High Intensity Objects (%),[3],8%
same,Population Membrane Permeable-Phenotype (%),[3],0%
same,Population Mitochondria Different-Phenotype (%),[3],74%
same,Population Mitotic Cells (%),[3],46%
same,Population Normal (%),[3],91%
same,Population Pyknosed Nuclei (%),[3],22%
same,Population Tubulin-Different-Phenotype (%),[3],60%
same,Total Cell Count,[3],233
same,Population Apoptotic (%),[4],64%
same,Population Fragmented Nuclei (%),[4],8%
same,Population Healthy Nuclei (%),[4],72%
same,Population Hoechst High Intensity Objects (%),[4],15%
same,Population Mitochondria Different-Phenotype (%),[4],82%
same,Population Mitotic Cells (%),[4],35%
same,Population Normal (%),[4],84%
same,Population Pyknosed Nuclei (%),[4],18%
same,Population Tubulin-Different-Phenotype (%),[4],61%
same,Total Cell Count,[4],285
same,Population Apoptotic (%),[5],31%
same,Population Fragmented Nuclei (%),[5],11%
same,Population Healthy Nuclei (%),[5],79%
same,Population Hoechst High Intensity Objects (%),[5],5%
same,Population Membrane Permeable-Phenotype (%),[5],0%
same,Population Mitochondria Different-Phenotype (%),[5],28%
same,Population Mitotic Cells (%),[5],68%
same,Population Normal (%),[5],94%
same,Population Pyknosed Nuclei (%),[5],8%
same,Population Tubulin-Different-Phenotype (%),[5],17%
same,Total Cell Count,[5],727
same,Population Apoptotic (%),[6],30%
same,Population Fragmented Nuclei (%),[6],5%
same,Population Healthy Nuclei (%),[6],83%
same,Population Hoechst High Intensity Objects (%),[6],4%
same,Population Mitochondria Different-Phenotype (%),[6],52%
same,Population Mitotic Cells (%),[6],69%
same,Population Normal (%),[6],95%
same,Population Pyknosed Nuclei (%),[6],11%
same,Population Tubulin-Different-Phenotype (%),[6],19%
same,Total Cell Count,[6],567
same,Population Apoptotic (%),[7],41%
same,Population Fragmented Nuclei (%),[7],8%
same,Population Healthy Nuclei (%),[7],70%
same,Population Hoechst High Intensity Objects (%),[7],7%
same,Population Membrane Permeable-Phenotype (%),[7],0%
same,Population Mitochondria Different-Phenotype (%),[7],71%
same,Population Mitotic Cells (%),[7],58%
same,Population Normal (%),[7],92%
same,Population Pyknosed Nuclei (%),[7],21%
same,Population Tubulin-Different-Phenotype (%),[7],46%
same,Total Cell Count,[7],268
same,Population Apoptotic (%),[8],44%
same,Population Fragmented Nuclei (%),[8],7%
same,Population Healthy Nuclei (%),[8],73%
same,Population Hoechst High Intensity Objects (%),[8],14%
same,Population Mitochondria Different-Phenotype (%),[8],83%
same,Population Mitotic Cells (%),[8],55%
same,Population Normal (%),[8],85%
same,Population Pyknosed Nuclei (%),[8],18%
same,Total Cell Count,[8],285
same,Population Apoptotic (%),[9],13%
same,Population Fragmented Nuclei (%),[9],13%
same,Population Healthy Nuclei (%),[9],78%
same,Population Hoechst High Intensity Objects (%),[9],2%
same,Population Membrane Permeable-Phenotype (%),[9],1%
same,Population Mitochondria Different-Phenotype (%),[9],24%
same,Population Mitotic Cells (%),[9],86%
same,Population Normal (%),[9],97%
same,Population Pyknosed Nuclei (%),[9],8%
same,Population Tubulin-Different-Phenotype (%),[9],17%
same,Total Cell Count,[9],1095
same,Population Apoptotic (%),[10],34%
same,Population Fragmented Nuclei (%),[10],10%
same,Population Healthy Nuclei (%),[10],82%
same,Population Hoechst High Intensity Objects (%),[10],4%
same,Population Membrane Permeable-Phenotype (%),[10],0%
same,Population Mitochondria Different-Phenotype (%),[10],30%
same,Population Mitotic Cells (%),[10],65%
same,Population Normal (%),[10],95%
same,Population Pyknosed Nuclei (%),[10],6%
same,Population Tubulin-Different-Phenotype (%),[10],14%
same,Total Cell Count,[10],722
same,Population Apoptotic (%),[11],55%
same,Population Fragmented Nuclei (%),[11],10%
same,Population Healthy Nuclei (%),[11],69%
same,Population Hoechst High Intensity Objects (%),[11],6%
same,Population Membrane Permeable-Phenotype (%),[11],0%
same,Population Mitochondria Different-Phenotype (%),[11],69%
same,Population Mitotic Cells (%),[11],44%
same,Population Normal (%),[11],93%
same,Population Pyknosed Nuclei (%),[11],20%
same,Population Tubulin-Different-Phenotype (%),[11],49%
same,Total Cell Count,[11],283
same,Population Apoptotic (%),[12],63%
same,Population Fragmented Nuclei (%),[12],9%
same,Population Healthy Nuclei (%),[12],77%
same,Population Mitochondria Different-Phenotype (%),[12],72%
same,Population Mitotic Cells (%),[12],36%
same,Population Pyknosed Nuclei (%),[12],12%
same,Population Tubulin-Different-Phenotype (%),[12],41%
same,Total Cell Count,[12],314
